Source: ChEMBL document CHEMBL1138430, “Novel tetrahydroisoquinolines are histamine H3 antagonists and serotonin reuptake inhibitors” (Bioorg Med Chem Lett, 2007)

Legend:
Histamine H3 receptor [1] = biological target: T1, Histamine H3 receptor (Homo sapiens, UniProt Q9Y5N1); test: Antagonist activity at human histamine H3 receptor; type: functional; conditions: read-out: pA2 (converted)
[2] = (§1) Bioavailability in po dosed rat; type: ADME, organism-based; conditions: in vivo
[3] = Plasma clearance in po and iv dosed rat; type: ADME, organism-based
[4] = biological target: Sodium-dependent serotonin transporter (Homo sapiens, UniProt P31645); test: Binding affinity at human SERT
Sequence of Sodium-dependent serotonin transporter (Homo sapiens, UniProt P31645) (P31645 whole entry): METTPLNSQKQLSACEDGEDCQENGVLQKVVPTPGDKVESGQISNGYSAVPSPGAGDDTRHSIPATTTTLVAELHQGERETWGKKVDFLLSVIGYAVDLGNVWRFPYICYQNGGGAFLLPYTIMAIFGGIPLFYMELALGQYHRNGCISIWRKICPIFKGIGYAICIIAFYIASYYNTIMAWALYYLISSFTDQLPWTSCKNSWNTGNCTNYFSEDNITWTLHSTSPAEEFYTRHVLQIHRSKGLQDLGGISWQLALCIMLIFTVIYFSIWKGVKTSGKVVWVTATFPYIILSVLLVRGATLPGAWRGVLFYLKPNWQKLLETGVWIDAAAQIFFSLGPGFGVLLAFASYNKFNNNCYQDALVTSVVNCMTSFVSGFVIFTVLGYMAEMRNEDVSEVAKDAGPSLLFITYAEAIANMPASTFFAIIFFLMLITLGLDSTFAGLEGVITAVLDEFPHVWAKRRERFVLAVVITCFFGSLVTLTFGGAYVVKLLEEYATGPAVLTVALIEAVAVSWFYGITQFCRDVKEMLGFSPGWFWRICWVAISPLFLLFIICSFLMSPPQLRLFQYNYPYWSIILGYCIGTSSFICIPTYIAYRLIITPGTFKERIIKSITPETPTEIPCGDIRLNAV

[5] = biological target: Sodium-dependent serotonin transporter (Rattus norvegicus, UniProt P31652); test: Binding affinity at rat SERT
Sequence of Sodium-dependent serotonin transporter (Rattus norvegicus, UniProt P31652) (P31652 whole entry): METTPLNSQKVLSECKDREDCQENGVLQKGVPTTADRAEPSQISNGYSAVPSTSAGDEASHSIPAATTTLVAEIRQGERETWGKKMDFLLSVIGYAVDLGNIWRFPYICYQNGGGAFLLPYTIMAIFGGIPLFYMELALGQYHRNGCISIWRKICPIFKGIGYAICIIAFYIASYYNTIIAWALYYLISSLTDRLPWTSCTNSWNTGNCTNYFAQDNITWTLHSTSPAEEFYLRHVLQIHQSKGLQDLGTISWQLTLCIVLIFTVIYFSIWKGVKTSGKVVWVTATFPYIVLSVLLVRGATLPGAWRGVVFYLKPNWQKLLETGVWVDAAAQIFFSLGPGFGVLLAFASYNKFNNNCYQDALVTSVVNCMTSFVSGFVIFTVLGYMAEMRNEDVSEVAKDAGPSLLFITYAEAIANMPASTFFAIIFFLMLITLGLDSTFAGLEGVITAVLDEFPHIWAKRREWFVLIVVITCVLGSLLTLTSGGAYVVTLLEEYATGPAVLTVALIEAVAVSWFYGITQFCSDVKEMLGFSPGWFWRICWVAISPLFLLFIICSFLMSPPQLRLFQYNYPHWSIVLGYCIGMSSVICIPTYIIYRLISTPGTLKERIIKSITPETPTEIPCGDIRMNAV

[6] = (§2) Volume of distribution at steady state in po and iv dosed rat; type: ADME, organism-based; conditions: in vivo, read-out: Vdss
[7] = (§3) Half life in po and iv dosed rat; type: ADME, organism-based; conditions: in vivo
Histamine H3 receptor [8] = biological target: T1, Histamine H3 receptor; test: Binding affinity at human histamine H3 receptor
[9] = Cmax in rat brain at 10 mg/kg, po; type: ADME, organism-based; set-up: dose 10 mg/kg, route oral
Rattus norvegicus [10] = test: as §1; type: ADME, organism-based; conditions: in vivo
Rattus norvegicus [11] = test: as §2; type: ADME, organism-based; conditions: in vivo
Rattus norvegicus [12] = test: as §3; type: ADME, organism-based; conditions: in vivo
[13] = test system: Voltage-gated potassium channel; test: Binding affinity for potassium channel at 1 uM; type: protein assay; conditions: human
[14] = test system: Voltage-gated calcium channel; test: Binding affinity for calcium channel at 1 uM; type: protein-complex assay; conditions: human
[15] = biological target: Sodium-dependent noradrenaline transporter (Homo sapiens, UniProt P23975); test: Inhibition of [3H]nisoxetine uptake in human NET expressed in MDCK cells; type: cell-based
Sequence of Sodium-dependent noradrenaline transporter (P23975 whole entry): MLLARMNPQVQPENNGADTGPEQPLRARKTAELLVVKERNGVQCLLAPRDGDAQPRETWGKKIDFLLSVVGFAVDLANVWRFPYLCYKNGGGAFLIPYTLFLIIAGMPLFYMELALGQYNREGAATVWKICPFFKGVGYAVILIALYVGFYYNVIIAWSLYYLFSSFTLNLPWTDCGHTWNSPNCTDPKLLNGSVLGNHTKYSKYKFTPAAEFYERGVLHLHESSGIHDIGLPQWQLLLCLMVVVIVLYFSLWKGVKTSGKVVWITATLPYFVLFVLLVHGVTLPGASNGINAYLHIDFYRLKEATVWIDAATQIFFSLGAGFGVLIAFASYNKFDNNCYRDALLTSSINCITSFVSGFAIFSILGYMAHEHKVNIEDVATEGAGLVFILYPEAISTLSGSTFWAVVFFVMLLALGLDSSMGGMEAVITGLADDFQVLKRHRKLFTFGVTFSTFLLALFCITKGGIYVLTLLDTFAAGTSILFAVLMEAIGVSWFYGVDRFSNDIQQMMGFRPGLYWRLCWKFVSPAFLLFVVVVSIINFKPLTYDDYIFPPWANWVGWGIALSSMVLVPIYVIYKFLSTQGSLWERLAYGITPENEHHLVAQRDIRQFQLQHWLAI

[16] = biological target: Sodium-dependent dopamine transporter (Homo sapiens, UniProt Q01959); test: Inhibition of [3H]WIN-uptake in human DAT expressed in CHO cells; type: cell-based
Sequence of Sodium-dependent dopamine transporter (Q01959 whole entry): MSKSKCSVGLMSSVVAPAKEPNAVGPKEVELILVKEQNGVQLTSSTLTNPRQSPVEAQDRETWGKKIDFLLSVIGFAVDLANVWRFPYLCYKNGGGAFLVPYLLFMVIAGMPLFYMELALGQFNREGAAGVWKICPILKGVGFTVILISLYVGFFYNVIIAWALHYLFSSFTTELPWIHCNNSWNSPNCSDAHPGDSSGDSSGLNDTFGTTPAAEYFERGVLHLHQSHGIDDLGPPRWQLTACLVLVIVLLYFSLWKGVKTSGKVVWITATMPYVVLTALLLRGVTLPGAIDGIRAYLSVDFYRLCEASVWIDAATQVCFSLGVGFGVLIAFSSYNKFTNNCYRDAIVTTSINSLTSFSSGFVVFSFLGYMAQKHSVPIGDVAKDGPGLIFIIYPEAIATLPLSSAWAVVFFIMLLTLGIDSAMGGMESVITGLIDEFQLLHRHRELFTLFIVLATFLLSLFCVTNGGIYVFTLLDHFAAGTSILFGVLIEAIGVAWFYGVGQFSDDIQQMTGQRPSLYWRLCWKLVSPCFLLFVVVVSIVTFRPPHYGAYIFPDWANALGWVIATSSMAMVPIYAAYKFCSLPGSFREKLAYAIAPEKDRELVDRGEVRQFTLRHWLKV
Outline: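 Human DAT expressed in CHO cells; membranes were incubated on ice for 2 h with 10.9 nM [3H]-WIN 35,428, then harvested by rapid filtration. Nonspecific binding was defined with GBR-12909. Ki values are means of at least three experiments run in triplicate, with SEM.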

Rattus norvegicus [17] = species: Rattus norvegicus; test: Ex vivo receptor occupancy at SERT in rat; type: functional
Rattus norvegicus [18] = species: Rattus norvegicus; test: Ex vivo receptor occupancy at histamine H3 receptor in rat; type: functional
Brain = test: Drug level in rat brain at 0.1 mg/kg; type: ADME, organism-based; set-up: dose 0.1 mg/kg; conditions: in vivo, read-out: Drug uptake

T1 sequence (Q9Y5N1 whole entry): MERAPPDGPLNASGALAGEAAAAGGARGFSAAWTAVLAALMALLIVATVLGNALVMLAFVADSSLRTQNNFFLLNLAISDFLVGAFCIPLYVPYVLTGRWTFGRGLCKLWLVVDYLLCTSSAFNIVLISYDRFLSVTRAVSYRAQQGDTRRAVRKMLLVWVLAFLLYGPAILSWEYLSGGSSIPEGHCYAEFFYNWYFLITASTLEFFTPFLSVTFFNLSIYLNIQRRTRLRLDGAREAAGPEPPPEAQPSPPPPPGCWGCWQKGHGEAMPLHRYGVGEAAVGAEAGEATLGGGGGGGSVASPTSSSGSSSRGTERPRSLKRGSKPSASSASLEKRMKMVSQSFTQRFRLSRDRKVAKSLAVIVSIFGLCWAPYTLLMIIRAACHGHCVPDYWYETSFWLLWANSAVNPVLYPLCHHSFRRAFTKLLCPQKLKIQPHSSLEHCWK

Structure (SMILES) | Kb (Histamine H3 receptor [1]) [nM] | Ki [4] [nM] | Ki [5] [nM] | Ki (Histamine H3 receptor [8]) [nM] | also measured
COc1ccc(C2CN(C)Cc3cc(OCCCN4CCOCC4)ccc32)cc1 (stereo unspecified) | 2.29 | – | – | – | –
COc1ccc(C2CN(C)Cc3cc(OCCCN4CCC(F)CC4)ccc32)cc1Cl (stereo unspecified) | 6.17 | 5.7 | 5.3 | 9.7 | –
CN1Cc2cc(OCCCN3CCC(F)CC3)ccc2C(c2ccccc2Cl)C1 (stereo unspecified) | – | 18 | 17 | 5.6 | –
CN1Cc2cc(OCCCN3CCC(F)CC3)ccc2C(c2ccc(Cl)c(Cl)c2)C1 (stereo unspecified) | 33.1 | 21 | 8.3 | 31 | –
CN1Cc2cc(OCCCN3CCC(F)CC3)ccc2C(c2cc(Cl)ccc2Cl)C1 (stereo unspecified) | 4.57 | 107 | 120 | 9.3 | –
CN1Cc2cc(OCCCN3CCC(F)CC3)ccc2C(c2cccc(C(F)(F)F)c2)C1 (stereo unspecified) | – | 15 | 30 | 11 | –
CN1Cc2cc(OCCCN3CCC(F)CC3)ccc2C(c2ccc(SC(F)(F)F)cc2)C1 (stereo unspecified) | – | 34 | 36 | 46 | –
COc1ccc([C@H]2CN(C)Cc3cc(OCCCN4CCOC[C@@H]4C)ccc32)cc1 | 2.95 | – | – | 6.9 | –
CN1Cc2cc(OCCCN3CCC(F)CC3)ccc2C(c2ccc(S(C)(=O)=O)cc2)C1 (stereo unspecified) | – | 135 | 22 | – | –
CN1Cc2cc(OCCCN3CCC(F)CC3)ccc2C(c2ccccc2)C1 (stereo unspecified) | 0.724 | 46 | – | 3.3 | –
COc1cccc(C2CN(C)Cc3cc(OCCCN4CCC(F)CC4)ccc32)c1 (stereo unspecified) | 0.851 | 4.3 | 4.3 | 2 | –
CN1Cc2cc(OCCCN3CCC(F)CC3)ccc2C(c2cccc(Cl)c2)C1 (stereo unspecified) | 1.38 | 24 | – | – | –
COc1ccc(C2CN(C)Cc3cc(OCCCN4CCC(F)CC4)ccc32)cc1 (stereo in doubt; 12b) | – | – | – | – | F (Rattus norvegicus [10]): 13%; clearance [3]: 32.3 mL/min/kg; Vdss (Rattus norvegicus [11]): 5.1 L/kg; half-life [7]: 798 min

Continued, in another order:

Kb (Histamine H3 receptor [1]) [nM] | Ki [4] [nM] | Ki [5] [nM] | Ki (Histamine H3 receptor [8]) [nM] | Structure (SMILES) | also measured
– | 4.7 | 2.7 | 7.3 | CCOc1ccc(C2CN(C)Cc3cc(OCCCN4CCC(F)CC4)ccc32)cc1 (stereo unspecified) | bioavailability [2]: 11%; clearance [3]: 29.9 mL/min/kg; Vd [6]: 15.5 L/kg; half-life [7]: 618 min
– | – | 16 | 8.3 | CN1Cc2cc(OCCCN3CCC(F)CC3)ccc2C(c2ccc(Cl)cc2)C1 (stereo unspecified) | –
– | 8.6 | 14 | 18 | CN1Cc2cc(OCCCN3CCC(F)CC3)ccc2C(c2ccc(C(F)(F)F)cc2)C1 (stereo unspecified) | –
1.41 | 16 | 7.8 | 3.5 | CN1Cc2cc(OCCCN3CCC(F)CC3)ccc2C(c2ccc(C#N)cc2)C1 (stereo unspecified) | –
– | 13 | 4.4 | 8.3 | Cc1ccc(C2CN(C)Cc3cc(OCCCN4CCC(F)CC4)ccc32)cc1 (stereo unspecified) | –
4.37 | 4.3 | – | 10 | CN1Cc2cc(OCCCN3CCC(F)CC3)ccc2C(c2ccc(OC(F)F)cc2)C1 (stereo unspecified) | –
– | 2.7 | 1.7 | – | COc1ccc(C2CN(C)Cc3cc(OCCCN4CCC(F)CC4)ccc32)cc1 (racemic) | Cmax [9]: 1500 nM; F (Rattus norvegicus [10]): 6%; Vdss (Rattus norvegicus [11]): 19.9 L/kg; t1/2 (Rattus norvegicus [12]): 16 h
– | – | 2 | – | CSc1ccc(C2CN(C)Cc3cc(OCCCN4CCC(F)CC4)ccc32)cc1 (racemic) | Cmax [9]: 2400 nM; bioavailability [2]: 21%; clearance [3]: 18.5 mL/min/kg; Activity [13]: Not Active; Activity [14]: Not Active; Ki [15]: 118 nM; Ki [16]: 46 nM; ED50 (Rattus norvegicus [17]): 0.1 mg/kg; ED50 (Rattus norvegicus [18]): 0.05 mg/kg; Vd [6]: 9.6 L/kg; half-life [7]: 594 min; concentration (Brain): 130 nM
– | 9.3 | 4.5 | – | COc1ccc(C2CN(C)Cc3cc(OCCCN4CCC(F)CC4)ccc32)cc1 (single isomer, unassigned; (-)) | –
– | 8.8 | 2.3 | – | CSc1ccc(C2CN(C)Cc3cc(OCCCN4CCC(F)CC4)ccc32)cc1 (stereo in doubt; 12o) | –
– | 4.2 | 5 | – | CSc1ccc(C2CN(C)Cc3cc(OCCCN4CCC(F)CC4)ccc32)cc1 (stereo in doubt; (-)/-12p) | –
